Reference: ChEMBL document CHEMBL4513216, “Probing the Open Global Health Chemical Diversity Library for Multistage-Active Starting Points for Next-Generation Antimalarials” (ACS Infect Dis, 2020)

Assay: Toxicity liver stage against HepG2, at 10uM
Format: cell-based
Set-up: test concentration 10 uM, cell line HepG2-A16-CD81EGFP
Conditions: human, HepG2-A16-CD81EGFP cells; read-out: INHIBITION
How it was run: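 Uninfected HepG2-A16-CD81EGFP cells, 3 × 10^3 per well, 1536-well, plated on prespotted compound at 10 μM final, parasite-free screening media added to match infected plates; puromycin 10 μM positive, DMSO 0.5% negative; run in parallel with 48 h PbLuc assay at 37 °C, 5% CO2; viability by CellTiter-Glo luminescence, normalized to controls.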

SMILES	cytotoxicity at 10 µM [%]
O=C(O)C1CCCN1c1nc(-c2ccc(Cl)c(Cl)c2)cc(C(F)(F)F)n1 (stereo not given)	32.1
CN1CC=C(c2noc(CCC(=O)N3CCc4ccccc4C3)n2)CC1	6.97
CC(C)n1ccc2c(NC(=O)c3n[nH]c4c3CCC4)cccc21	7.64
COc1ccc(CC(C)(O)CNC(=O)Cc2ccc(F)cc2)cc1 (stereo not given)	3.91
O=C(Nc1cnc(N2CCOCC2)nc1)c1ccc(C(F)(F)F)cc1	9.94
Cc1ccc(S(=O)(=O)N2CCC(Oc3ccccn3)CC2)c(C)c1	26.3
Cc1c(C)n(Cc2ccncc2)c2nc3c(c(N)c12)CCCCCC3	9.18
COc1ccc(NC2CCc3c2[nH]c(=O)n(C2CCCCC2)c3=O)cc1 (stereo not given)	2
CC(C)c1nnc2ccc(N3CCC(C(=O)Nc4nccs4)CC3)nn12	42.6
CCC1=NC(SCC(=O)c2ccccc2)c2cc(CC)sc2N1 (stereo not given)	-12.5
CCCc1nc(N2CCCCCC2)c2c(n1)c(C)nn2CC	39.4
Fc1ccccc1-c1nnn(CCCc2nn[nH]n2)n1	-4.3
Cc1cc2c(cc1Cl)C=CC1(CCN(CC(=O)NC3CCCC3)CC1)O2	17
Cc1ccc(Oc2c(F)cccc2OC[C@@H](N)CC(C)C)cc1	-8.94
Cc1nn(C)cc1C1=NS(=O)(=O)N(C)C(C(=O)Nc2ccc(Cl)cc2)=C1	7.9
Nc1cc(CCC2CN(Cc3ccc4cc[nH]c4c3)CCO2)ccn1 (stereo not given)	-10.6
Cc1ccc(S(=O)(=O)N2C[C@H]3C[C@H](NC(=O)c4ccnn4C)[C@H]3C2)cc1	85.2
NS(=O)(=O)c1ccc(NCc2ccccc2)cc1C(F)(F)F	3.85
Fc1ccc(CNCc2cc(Br)c3c(c2)OCO3)cc1	0.658
CCc1cnc(COc2ccc(OC3CCCCNC3=O)cc2)o1 (stereo not given)	0.318
CNC(=O)CCOC(=O)c1cccc(-n2cccn2)c1	-39.6
CCc1nc(CN2CCN(C(=O)c3cc(C)nn3C)CC2)cs1	3.83

SMILES	cytotoxicity at 10 µM [%]
Cc1cc(N(C)CC2COc3ccccc3O2)nc(N)n1 (stereo not given)	17.6
Cc1noc(C)c1C(=O)N(C)C(C)c1cccnc1 (stereo not given)	0.363
CCn1nc2c(cc1=O)CN(c1ncnc3sccc13)CC2	47.5
O=C(Nc1ccncc1)NC1CCN(c2ccccc2OC(F)F)C1 (stereo not given)	15.6
COc1ccnc(N2CCCN(c3nc(C4CC4)ns3)CC2)n1	0.142
CCC(=O)NC1CCCN(C(=O)c2ccc(OCC3CC3)nc2)C1 (stereo not given)	15.2
Cc1ncc(C(=O)NCCNc2ncnc3sccc23)s1	27.6
CCCC(=O)N(C)c1cccc2ncccc12	3.94
Cc1cccc(OCC(O)CN2CCN(c3nccs3)CC2)c1 (stereo not given)	16.5
Cc1cnn(CC2CN(CCCS(=O)(=O)N(C)C)CCO2)c1 (stereo not given)	-2.71
Cc1[nH]ncc1CCCNC(=O)Nc1ccc(F)cc1	3.91
O=c1[nH]ncc(NCCOc2ccc3c(c2)CCC3)c1Cl	34.5
Fc1ccc(CN2CCCC2Cn2cncn2)c2ncccc12 (stereo not given)	11.7
Cc1ccc(-c2n[nH]cc2CNCCn2cccn2)o1	-11.2
Fc1ccc(-c2n[nH]cc2CNCCn2cccn2)cc1	8.1
Cc1nc(C)n(CC2CCCN2CC(=O)NCCC2=CCCCC2)n1 (stereo not given)	-0.527
O=C(c1cc(F)cc2[nH]cnc12)N1CCCCC1Cn1cccn1 (stereo not given)	16.5
CNC(=O)Cc1nc(CNc2ccc(SC)c(F)c2)cs1	-1.99
CCNC(=O)N1CCC(NC(=O)NCCc2cccc(C)c2)C1 (stereo not given)	-42.2
Cc1ccc(-c2ncc(CNc3cnccc3CO)s2)cc1	-7.65
CCCNC(=O)c1cccc(CNCc2csc(C(C)(C)C)n2)c1	12.3
COCC(O)CNc1ccc(C#N)cc1C(F)(F)F (stereo not given)	13.3

SMILES	cytotoxicity at 10 µM [%]
Cc1nnc2n1CCN(CC(O)CN1CCC(C)CC1)C2 (stereo not given)	2.78
O=C1C(N2CC[C@@H](O)C2)CCCN1Cc1cccc(C(F)(F)F)c1 (stereo not given in full)	1.22
CCc1ccc(CNC(=O)c2ccc(N3CCOC3=O)cc2)s1	22.5
Cc1nc(CN2CCCC(Nc3ncnc4ccsc34)C2)no1 (stereo not given)	42.2
Cc1ccc(OCC(O)CN(C)CC(=O)Nc2cc(C)on2)c(C)c1 (stereo not given)	-17.3
O=C(c1ccc(Br)s1)N1CCN(Cc2ccc(OC(F)(F)F)cc2)CC1	23.1
Cc1n[nH]cc1CNc1ccc2c(c1)CN(C(=O)OC(C)(C)C)CC2	14.9
CN(Cc1ccc(N2CCCCC2)cc1)Cc1noc(C(C)(C)C)n1	12.5
CC(=O)N1CCC(c2nc3ccc(-c4cccc(F)c4)cn3n2)CC1	12.4
COCC(=O)N1CCC2(CC1)CN(CC1CC1)c1ccc(F)cc12	-103
O=S(=O)(c1ccccc1)N1CCC2(CCCN2Cc2cccc(F)c2)C1 (stereo not given)	-68.4
O=C(N1CCCC1)N1C[C@@H]2CN(Cc3ccoc3)CCO[C@@H]2C1	-76.7
O=C(c1cccs1)N1C[C@H]2CCC[C@@]2(COCC2CCOCC2)C1	-68.9
Cc1ncc(-c2ccnc(NCCO)n2)c(C2CCCCC2)n1	-11
CCc1ccc(-c2ncc3c(n2)N(C)CCN(CCN(C)C)C3=O)cc1	-9.52
CCC(Nc1nc(C)nc2onc(C)c12)c1cccs1 (stereo not given)	52.4
COCCc1noc(C2CCCN(c3ncnc4c3CCC4)C2)n1 (stereo not given)	19.3
COc1ccc(C(=O)C2CCCN(Cc3cccc(F)c3)C2)c(OC)c1 (stereo not given)	6.4
CCCc1nnc(N2CCC(N3CCCC3)CC2)o1	-16.3
COCCC1(C(=O)O)CCCN(C(=O)c2cc(F)ccc2OC)C1 (stereo not given)	-11.4
CN1CCCC2(CC1)CCN(C(=O)CCc1ccccc1F)CC2	-5.95
O=C(O)[C@@H]1CN(C(=O)Cc2ccccc2Cl)C[C@H]1C1CC1	9.53

SMILES	cytotoxicity at 10 µM [%]
N[C@@H]1c2ccccc2C2(CCN(c3ccc(C(F)(F)F)cn3)CC2)[C@H]1O	-5.78
CC(C)c1noc(CN(Cc2cccnc2)C2CN3CCC2CC3)n1 (stereo not given)	17.2
COc1ccnc(CNc2nc(C)nc3ccsc23)c1	40.5
C[C@@H](O)[C@H](NC(=O)c1csc2nc(-c3ccccc3F)cn12)C(N)=O	2.37
Nc1nc(NCCO)cc(N2CCc3c([nH]c4ccccc34)C2)n1	11.9
CN(Cc1ccn[nH]1)Cc1c[nH]nc1-c1ccc(F)cc1	-6.41
Cc1cnc(C)c(N2CCC(c3nnc(CN(C)C)n3C3CC3)CC2)n1	-0.918
O=C(NCc1cnn2cccnc12)c1cccc(CC2CCNCC2)c1	-44.5
COCCN1CC2(CCCN(c3ncc(Cl)cc3F)C2)CCC1=O (stereo not given)	21.8
Cc1cc(NCc2cc(C)oc2C(F)(F)F)n2nc(C)cc2n1	49.1
Cc1cc(NCc2cc3n(n2)CCCN(C(=O)C2CCC2)C3)nc(N)n1	-146
O=c1cc(N2CCNCC2)cnn1Cc1noc(C2CCCC2)n1	-53.5
Cn1ncc(NC(=O)Cn2cc(-c3ccc(F)cn3)cn2)n1	7.16
COc1ccc(OC)c(C2CCN(c3ccc4cc[nH]c4n3)C2)c1 (stereo not given)	-1.6
COc1cccc(-c2noc3c2CN(c2nc(C)ncc2C)CC3)c1	45.1
CCN(CC)C(CNCc1ccc(O)cc1)c1ccco1 (stereo not given)	1.29
O=C(Cc1nc(-c2ccncc2)n[nH]1)N1CCOCC1	-0.749
Cc1ccc(CN2CCN(c3nc4c(s3)c(C)nn4C)C(C)C2=O)cc1 (stereo not given)	76.5
COCCCNC(=O)Cc1nc(-c2ccncc2)n[nH]1	-9.72
O=C1[C@@H]2CN(Cc3cc4ccccc4o3)C[C@]2(C(=O)O)CN1CC1CC1	-5.22
CC1CCN(CCCNC(=O)c2ccc(N(C)S(C)(=O)=O)cc2Cl)CC1	-0.488
CCc1ccc(C2CC(=O)Nc3c2c(=O)[nH]n3C(C)C)cc1 (stereo not given)	-6.87

SMILES	cytotoxicity at 10 µM [%]
COc1cccc2c1OCC(NCCc1cnn(-c3ccccc3)c1)C2 (stereo not given)	-0.6
Cn1ncc2c(NCCOc3ccc(F)cc3)nc(C3CCCC3)nc21	6.1
O=C(c1ccc(C2CCCO2)s1)N1CCN(c2ccccc2F)CC1 (stereo not given)	-15.1
CC(C)OCc1ccc(CNc2cncc(-n3cccn3)n2)cc1	43.8
Cc1nc(CN2CCCC2c2noc(C3CC3)n2)nc2ccccc12 (stereo not given)	-19
CNc1cc2c(nn1)CCN(C(=O)c1cc(C)n(C3CC3)c1C)C2	-14.4
Cc1cc(C)n(CC2CN(Cc3nc4ccccc4s3)CCO2)n1 (stereo not given)	3.93
COc1ccccc1OCCN1CCCCC1Cn1cncn1 (stereo not given)	-32.7
CC1CCCN(Cc2csc(-c3ncccn3)n2)CC1 (stereo not given)	2.73
CC(C)Cc1noc(CN2CCN(CCOc3ccc(Cl)cc3)CC2)n1	24
CCc1cccc(N2CCC(NC(=O)c3cc[nH]n3)CC2)c1	3.08
c1ccc(OCCNC2=NCCCN2)cc1	-2.34
Cc1ccc(O)c(CN(CCCn2ccnc2)Cc2ccc(C)s2)c1	-25.8
Fc1ccc(CN2CCC3(CC2)CN(c2ccccn2)CCO3)cc1	-0.359
O=C(c1ccsc1)N1C[C@@H]2CCN(c3cccnc3)C[C@@H]2C1	-69.3
CC(C)(C)CN1CCCC12CCN(S(=O)(=O)c1ccccc1)C2 (stereo not given)	-67.5
Cc1ccc(O[C@@H]2C[C@H]3CN(c4ncc(F)cn4)CCN3C2)cc1	35.3
Fc1cccc(N2CCCC3(CN(Cc4ccco4)CCO3)C2)c1 (stereo not given)	-63.5
CN(C)CCN1C2(CCN(Cc3nccs3)C2)c2ccccc2S1(=O)=O (stereo not given)	-71.8
O=C1COC2(CCN(CC3CC3)CC2)CN1c1ccsc1	-79.2
O=C(c1ccco1)N1CCC2(CCCN(c3ncccn3)C2)C1 (stereo not given)	-105
O=C1[C@@H]2CC[C@@H](CN(c3ncnc4ccsc34)C2)N1CC1CC1	15.2
